Data reported in ChEMBL document CHEMBL3272047, “3-N-Substituted aminomethyl derivatives of rifamycin SV. A convenient method of synthesis, cyclization of certain derivatives, and anticellular and antiviral activities of several derivatives” (J Med Chem, 1977).

Columns and labels:
[1] = system: Moloney murine sarcoma virus; assay: Antiviral activity against Moloney murine sarcoma virus infected in mouse 3T3-FL cells assessed as inhibition of cellular focal transformation at highest nontoxic concentration after 5 days by microscopic analysis relative to control; assay type: functional
How it was run: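 3T3FL cells seeded 1×10^5/dish in McCoy's 5A with 10% fetal calf serum, incubated overnight, primed with 25 µg/mL DEAE-dextran 20 min at room temperature, infected with ~100 FFU Moloney MSV (1 h adsorption, 37 °C); drug medium (0.25% Me2SO final) added, 5 days 37 °C without medium change; foci counted microscopically versus parallel control cultures.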

[2] = Cytotoxicity against mouse 3T3-FL cells after 24 to 120 hrs; assay type: cell-based; conditions: read-out: MNTD>75
How it was run: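 Uninfected 3T3 cells exposed to drug (0.25% Me2SO final, matched controls); triplicate plates counted at 24, 48, 96 and 120 h to build growth curves. Highest nontoxic level defined as logarithmic growth rate ≥75% of untreated and total growth after 5 days ≥75% of control.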

| SMILES | inhibition (INH) [1] [%] | MNTC [2] [nM] |
| --- | --- | --- |
| CO[C@H]1/C=C/O[C@@]2(C)Oc3c(C)c(O)c4c(O)c5c(c(O)c4c3C2=O)CN(C)C(=N5)/C(C)=C\C=C\[C@H](C)[C@H](O)[C@@H](C)[C@@H](O)[C@@H](C)[C@H](OC(C)=O)[C@@H]1C | 0 | 1400 |
| CNCc1c2c(O)c3c(O)c(C)c4c(c3c1O)C(=O)[C@@](C)(O/C=C/[C@H](OC)[C@@H](C)[C@@H](OC(C)=O)[C@H](C)[C@H](O)[C@H](C)[C@@H](O)[C@@H](C)/C=C/C=C(/C)C(=O)N2)O4 | 14 | 1400 |
| CO[C@H]1/C=C/O[C@@]2(C)Oc3c(C)c(O)c4c(O)c5c(c(O)c4c3C2=O)CNC(=N5)/C(C)=C\C=C\[C@H](C)[C@H](O)[C@@H](C)[C@@H](O)[C@@H](C)[C@H](OC(C)=O)[C@@H]1C | 26 | 1400 |
| CO[C@H]1/C=C/O[C@@]2(C)Oc3c(C)c(O)c4c(O)c(c(CN)c(O)c4c3C2=O)NC(=O)/C(C)=C\C=C\[C@H](C)[C@H](O)[C@@H](C)[C@@H](O)[C@@H](C)[C@H](OC(C)=O)[C@@H]1C | 0 | 1400 |
| CCCNCc1c2c(O)c3c(O)c(C)c4c(c3c1O)C(=O)[C@@](C)(O/C=C/[C@H](OC)[C@@H](C)[C@@H](OC(C)=O)[C@H](C)[C@H](O)[C@H](C)[C@@H](O)[C@@H](C)/C=C/C=C(/C)C(=O)N2)O4 | 10 | 1300 |
